Test system: MS2 coat protein
Test: apparent Kd, MS2 coat protein; higher = weaker binding; RNA-MaP array; FMN 200 µM where present
Summary of the method: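 The apparent Kd is the median of filtered binding-curve fits, one per cluster, to green signal normalised to red-channel RNA signal and control-cluster median Fmax. The clusters were on Illumina sequencing chips, and stalled E. coli RNA polymerase had transcribed the designs on them. Titration used SNAP-549-labelled MS2 coat protein from 0.7 or 1.5 nM, doubling to 3 µM, without and then with constant ligand, in 100 mM Tris-HCl pH 7.5, 80 mM KCl, 4 mM MgCl2, BSA, DTT, yeast tRNA and Tween-20.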

[1] = designed as: OFF switch for flavin mononucleotide, no ligand
[2] = ligand present: flavin mononucleotide, designed as: OFF switch for flavin mononucleotide
[3] = designed as: ON switch for flavin mononucleotide, no ligand
[4] = ligand present: flavin mononucleotide, designed as: ON switch for flavin mononucleotide

| Sequence | apparent Kd [1] [nM] | apparent Kd [2] [nM] | apparent Kd [3] [nM] | apparent Kd [4] [nM] |
| --- | --- | --- | --- | --- |
| AGUCAGAGCAGAGGAUAUAUACAUGAGGAUCACCCAUGUGACUGACUACGCUAGAAAUAGCAUGUAUAGAAGGCUGCUCUGACA | 344 | 911 | – | – |
| AGUCAUACAGGAUAUACAUGAGGAUCACCCAUGUUUAUCCUAAAAUAAAAAACCUCAUGUAGAAGGGUAUGACA | 19.4 | 13.5 | – | – |
| AGUCCACAUGAGGAUCACCCAUGUCUGGAGAAGACAGGAUAUAAGGAAAAAAAAAAAAACUUAGAAGGGUCAAAAA | – | – | 128 | 69.7 |
| AGUCGGAGCAGAGGAUAUAUACAUGAGGAUCACCCAUGUAAAUGGAAUAGCUGGAAACAGCAAGUAUAGAAGGCUGCUCCGACA | 39.5 | 118 | – | – |
| AGUCGGAGCAGAGGAUAUAUACAUGAGGAUCACCCAUGUGACUGACUACGCUAGAAAUAGCAUGUAUAGAAGGCUGCUCCGACA | 388 | 946 | – | – |
| AGUGACGAUACAGGAUAUGCUGGACUUUGUCCAGCAGAAGGGUAUUAACAUGAGGAUCACCCAUGUUUCGUCACCAAAUUUAAU | – | – | 39.5 | 8.22 |
| AGUGCGUAUGUGAGGAUAUGCUGGUCCUUGGCUCGGCAGAAGGCACAUGAGGAUCACCCAUGUGGUGUCGUACG | 62.2 | 412 | – | – |
| AGUGCUAUGUAGAAGGCAGAUCUGAUUCAGAUCUGAGGAUAUACAUGAGGAUCACCCAUGUUAUGCACCAGCACGAGAGUGCAU | 20 | 98 | – | – |
| AGUGUCAUCGAGAAGGCCUCAACAUGAGGAUCACCCAUGUUGCAAAAUGGGAGGAUAUCGCGCGUUAAAAUACGUUUCGUAGCA | – | – | 42.4 | 16.7 |
| AGUGUCAUCGAGAAGGCCUCAACAUGAGGAUCACCCAUGUUGCCAAAAGGGAGGAUAUCGAUGAUACAGCUACGUUUCGUAGCA | – | – | 4.15 | 4.34 |
| AGUGUCAUCGAGAAGGCCUCAACAUGAGGAUCACCCAUGUUGUAAUAUGGGAGGAUAUCGAUGAUACAGCUACGUUUCGUAGCC | – | – | 19.5 | 5.91 |
| AGUGUCAUCGAGAAGGCCUUAACAUGAGGAUCACCCAUGUUGUAAUAUGGGAGGAUAUCGAUGAUACAGCUACGUUUCGUAGCA | – | – | 10.1 | 5.71 |
| AGUGUGUGGCAGGAUAUUCCGGUCGUGAGUCGGGAAGAAGGGUCUACAUGAGGAUCACCCAUGUGAGCGGUUGA | 317 | 360 | – | – |
| AGUUAAUAUCGAGGAUAUGUCUAGACACAUGAGGAUCACCCAUGUAUGUGUAUAGAAGGCGAUAUUAACAGCAUGUUACAUGCG | – | – | 39 | 16.1 |
| AGUUAUCAUGUAGGAUAUGCUUGAGGUAAGAAAGCAGAAGGACAUGAGGAUCACCCAUGUUAAUGAUACAGAUUUUAGUUUCUU | 32.9 | 201 | – | – |
| AGUUCCUCCGCAGGAUAUGUGCUCUUUAUCACAUGAGGAUCACCCAUGUCAGCCUAAACGGCGAGACAGAAGGGUGGUGGUGCC | – | – | 172 | 177 |
| AGUUGGCGAGGAUAUACAUGAGGAUCACCCAUGUGAAAUAUAAGAGUGAGGAAGAAAAGUAGAAGGCGCUGACA | 99.8 | 130 | – | – |
| AGUUGGCGAGGAUAUACAUGAGGAUCACCCAUGUGAGAGAAAAAAAGGAGAAAAAAAAGUAGAAGGCGCUGACA | 37.5 | 120 | – | – |
| AGUUUACAUGAGGAUCACCCAUGUGAGGAUAUGGAAUCGCUGGCCGUAGCCAGUGGUUCCAGAAGGCGCGUGAU | 99 | 187 | – | – |
| AGUUUAUAUCGAGGAUAUAAGUCUAGGACAUGAGGAUCACCCAUGUAUGUCUUAGAAGGCGAUAUAAACAGCCUGUUACAGGCA | – | – | 31.5 | 7.04 |
| AUAAAACAUGAGGAUCACCCAUGUAAUAAGAACCGAGGAUAUGGAAAUAAUAAUAAUAAACCAGAAGGUGGUGAUC | – | – | 146 | 326 |
| AUAAAACAUGAGGAUCACCCAUGUAGACAUAUGGGAGGAUAUACUAGAUCGAAAGAUCUAGUAGAAGGCCUUUAUG | – | – | 44.2 | 20.8 |
| AUAAAACGAGGAUAUGCUGGGCUUCUGUGAUGCAUAUGCUCACAUGAGGAUCACCCAUGUAGAAGGUGUAAAAU | 278 | 289 | – | – |
